Values joined by “and” are separate entries in the source; they are usually repeats but may differ in a detail not shown here. Equal values may be shown once.
Legend:
KB [1] = test: Cytotoxicity against KB cells after a 3 day incubation; format: functional, Homo sapiens; settings: read-out: ID50 (the source's name)
Summary of the method: (§1)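 KB cells (parental ATCC line and resistant variants) exposed to drug at five concentrations […] for 3 days. ID50 is the concentration giving 50% reduction in cell number, derived from the degree of inhibition at the five concentrations.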

Tumor Cell line [2] = test: Drug molar concentration required to inhibit 50% of human tumor cell growth; format: functional
Summary of the method: (§2)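 NCI panel of 54 human tumor lines from eight cancer types, mostly seeded at 20 000 cells/well. Cells were preincubated 24 h without drug, then exposed to five 10-fold dilutions for 48 h, fixed and stained with sulforhodamine B, and read spectrophotometrically. Versus control, GI50 (50% growth inhibition), TGI (0% growth) and LC50 (−50% growth) were calculated; mean graph midpoints average all lines.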

Tumor Cell line [3] = test: Drug concentration required to inhibit total cell growth; format: functional, Homo sapiens; settings: read-out: Log TGI (converted); summary of the method: as §2
KB [4] = test: 50% reduction in the number of KB ATCC cells; format: functional; settings: Homo sapiens, read-out: ID50 (the source's name); summary of the method: as §1
Tumor Cell line [5] = test: Drug concentration required to cause 50% cell death; format: functional, Homo sapiens; settings: Homo sapiens, Tumor Cell line
Summary of the method: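 NCI in vitro panel of 54 human tumor cell lines from eight cancer types, mostly seeded at 20 000 cells/well and preincubated 24 h without drug. Five 10-fold dilutions were then added for a further 48 h. Cells were fixed in situ and stained with sulforhodamine B, and bound dye was read spectrophotometrically. LC50 (−50% growth versus control) was taken from five-point dose-response curves and reported as the log10 mean-graph midpoint across lines.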

KB [6] = test: 50% reduction in the number of KB 7D (topoisomerase II, aMDR) resistant variant; format: functional, Homo sapiens; settings: Homo sapiens, KB; read-out: ID50 (the source's name); summary of the method: as §1
KB [7] = test: 50% reduction in the number of KB V20C resistant variant; format: functional, Homo sapiens; settings: Homo sapiens, KB; read-out: ID50 (the source's name); summary of the method: as §1
Nucleic Acid = test: Percentage inhibition of cellular protein-DNA complex formation; format: functional; settings: Homo sapiens
[8] = biological target: DNA topoisomerase II (Homo sapiens) (UniProt P11388+Q02880); test: 50% inhibition of human DNA topoisomerase II; format: protein assay

CCOC(=O)N1CCC(N[C@@H]2c3cc4c(cc3[C@@H](c3cc(OC)c(O)c(OC)c3)[C@H]3C(=O)OC[C@@H]32)OCO4)CC1
IC50 (KB [1]): 1130 nM | GI50 (Tumor Cell line [2]): 1780 nM | TGI (Tumor Cell line [3]): 8130 nM

COc1cc([C@@H]2c3cc4c(cc3[C@@H](NCCN(C)C)[C@H]3COC(=O)[C@H]23)OCO4)cc(OC)c1O
IC50 (KB [4]): 400 nM | IC50 (KB [1]; Homo sapiens, KB, 72 h): 400 nM | GI50 (Tumor Cell line [2]; Homo sapiens, Tumor Cell line): 155 nM | LC50 (Tumor Cell line [5]): 15100 nM | TGI (Tumor Cell line [3]; Homo sapiens, Tumor Cell line): 1480 nM | IC50 (KB [6]): 680 nM | IC50 (KB [7]): 440 nM

COc1cc([C@@H]2c3cc4c(cc3[C@@H](NCCCN(C)C)[C@H]3COC(=O)[C@H]23)OCO4)cc(OC)c1O
Complex formation (Nucleic Acid): 179% and 186% | ID50 [8]: 25000 nM
